Key:
Format in all cases: functional
Escherichia coli [1] = assay: Antibacterial activity against extended-spectrum beta-lactamase producing Escherichia coli isolate 212648 after 18 hrs by CLSI broth microdilution method; conditions: isolate 212648, 18 h
Escherichia coli [2] = assay: Selectivity index, ratio of MIC for against extended-spectrum beta-lactamase producing Escherichia coli isolate 208687 to MIC for extended-spectrum beta-lactamase producing Escherichia coli isolate 208687 in presence of BPL
Escherichia coli [3] = assay: Antibacterial activity against Escherichia coli isolate 210737 after 18 hrs by CLSI broth microdilution method; conditions: isolate 210737, 18 h
Escherichia coli [4] = assay: Antibacterial activity against extended-spectrum beta-lactamase producing Escherichia coli isolate 208687 after 18 hrs by CLSI broth microdilution method; conditions: isolate 208687, 18 h
Escherichia coli [5] = assay: Antibacterial activity against extended-spectrum beta-lactamase producing Escherichia coli isolate 208687 after 18 hrs in presence of BPL by CLSI broth microdilution method; conditions: isolate 208687, 18 h
In short: (§1)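 CLSI broth microdilution against clinical isolates (ESBL E. coli, KPC-2 MDR K. pneumoniae, IMP-4 MDR P. aeruginosa; five per species). Iron limitation: Mueller-Hinton broth supplemented with 16 mg/liter 2,2'-bipyridyl to complex iron and induce iron uptake systems. Read-out: MIC.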

Escherichia coli [6] = assay: Antibacterial activity against Escherichia coli isolate 210737 after 18 hrs in presence of BPL by CLSI broth microdilution method; conditions: isolate 210737, 18 h; in short: as §1
Escherichia coli [7] = assay: Selectivity index, ratio of MIC for against Escherichia coli isolate 210737 to MIC for Escherichia coli isolate 210737 in presence of BPL
Escherichia coli [8] = assay: Antibacterial activity against extended-spectrum beta-lactamase producing Escherichia coli isolate 212648 after 18 hrs in presence of BPL by CLSI broth microdilution method; conditions: isolate 212648, 18 h; in short: as §1
Escherichia coli [9] = assay: Selectivity index, ratio of MIC for against extended-spectrum beta-lactamase producing Escherichia coli isolate 212648 to MIC for extended-spectrum beta-lactamase producing Escherichia coli isolate 212648 in presence of BPL
Escherichia coli [10] = assay: Antibacterial activity against extended-spectrum beta-lactamase producing Escherichia coli isolate 209285 after 18 hrs by CLSI broth microdilution method; conditions: isolate 209285, 18 h
Escherichia coli [11] = assay: Antibacterial activity against extended-spectrum beta-lactamase producing Escherichia coli isolate 209285 after 18 hrs in presence of BPL by CLSI broth microdilution method; conditions: isolate 209285, 18 h; in short: as §1
Escherichia coli [12] = assay: Selectivity index, ratio of MIC for against extended-spectrum beta-lactamase producing Escherichia coli isolate 209285 to MIC for extended-spectrum beta-lactamase producing Escherichia coli isolate 209285 in presence of BPL
Escherichia coli [13] = assay: Antibacterial activity against extended-spectrum beta-lactamase producing Escherichia coli isolate 106342 after 18 hrs by CLSI broth microdilution method; conditions: isolate 106342, 18 h
Escherichia coli [14] = assay: Antibacterial activity against extended-spectrum beta-lactamase producing Escherichia coli isolate 106342 after 18 hrs in presence of BPL by CLSI broth microdilution method; conditions: isolate 106342, 18 h; in short: as §1
Escherichia coli [15] = assay: Selectivity index, ratio of MIC for against extended-spectrum beta-lactamase producing Escherichia coli isolate 106342 to MIC for extended-spectrum beta-lactamase producing Escherichia coli isolate 106342 in presence of BPL
Klebsiella pneumoniae [16] = assay: Antibacterial activity against KPC-2 producing Klebsiella pneumoniae isolate 212423 after 18 hrs by CLSI broth microdilution method; conditions: isolate 212423, 18 h
Klebsiella pneumoniae [17] = assay: Antibacterial activity against KPC-2 producing Klebsiella pneumoniae isolate 212423 after 18 hrs in presence of BPL by CLSI broth microdilution method; conditions: isolate 212423, 18 h; in short: as §1
Klebsiella pneumoniae [18] = assay: Antibacterial activity against KPC-2 producing Klebsiella pneumoniae isolate 209632 after 18 hrs by CLSI broth microdilution method; conditions: isolate 209632, 18 h
Klebsiella pneumoniae [19] = assay: Antibacterial activity against KPC-2 producing Klebsiella pneumoniae isolate 209632 after 18 hrs in presence of BPL by CLSI broth microdilution method; conditions: isolate 209632, 18 h; in short: as §1
Klebsiella pneumoniae [20] = assay: Antibacterial activity against KPC-2 producing Klebsiella pneumoniae isolate 209735 after 18 hrs by CLSI broth microdilution method; conditions: isolate 209735, 18 h
Klebsiella pneumoniae [21] = assay: Antibacterial activity against KPC-2 producing Klebsiella pneumoniae isolate 209735 after 18 hrs in presence of BPL by CLSI broth microdilution method; conditions: isolate 209735, 18 h; in short: as §1
Klebsiella pneumoniae [22] = assay: Antibacterial activity against KPC-2 producing Klebsiella pneumoniae isolate 212232 after 18 hrs by CLSI broth microdilution method; conditions: isolate 212232, 18 h
Klebsiella pneumoniae [23] = assay: Antibacterial activity against KPC-2 producing Klebsiella pneumoniae isolate 212232 after 18 hrs in presence of BPL by CLSI broth microdilution method; conditions: isolate 212232, 18 h; in short: as §1
Klebsiella pneumoniae [24] = assay: Antibacterial activity against KPC-2 producing Klebsiella pneumoniae isolate 212229 after 18 hrs by CLSI broth microdilution method; conditions: isolate 212229, 18 h
Klebsiella pneumoniae [25] = assay: Antibacterial activity against KPC-2 producing Klebsiella pneumoniae isolate 212229 after 18 hrs in presence of BPL by CLSI broth microdilution method; conditions: isolate 212229, 18 h; in short: as §1
Pseudomonas aeruginosa [26] = assay: Antibacterial activity against IMP-4 producing Pseudomonas aeruginosa isolate 212886 after 18 hrs by CLSI broth microdilution method; conditions: isolate 212886, 18 h
Pseudomonas aeruginosa [27] = assay: Antibacterial activity against IMP-4 producing Pseudomonas aeruginosa isolate 212886 after 18 hrs in presence of BPL by CLSI broth microdilution method; conditions: isolate 212886, 18 h; in short: as §1
Pseudomonas aeruginosa [28] = assay: Antibacterial activity against IMP-4 producing Pseudomonas aeruginosa isolate 209471 after 18 hrs by CLSI broth microdilution method; conditions: isolate 209471, 18 h
Pseudomonas aeruginosa [29] = assay: Antibacterial activity against IMP-4 producing Pseudomonas aeruginosa isolate 209471 after 18 hrs in presence of BPL by CLSI broth microdilution method; conditions: isolate 209471, 18 h; in short: as §1
Pseudomonas aeruginosa [30] = assay: Antibacterial activity against IMP-4 producing Pseudomonas aeruginosa isolate 208247 after 18 hrs by CLSI broth microdilution method; conditions: isolate 208247, 18 h
Pseudomonas aeruginosa [31] = assay: Antibacterial activity against IMP-4 producing Pseudomonas aeruginosa isolate 208247 after 18 hrs in presence of BPL by CLSI broth microdilution method; conditions: isolate 208247, 18 h; in short: as §1
Pseudomonas aeruginosa [32] = assay: Antibacterial activity against IMP-4 producing Pseudomonas aeruginosa isolate 209321 after 18 hrs by CLSI broth microdilution method; conditions: isolate 209321, 18 h
Pseudomonas aeruginosa [33] = assay: Antibacterial activity against IMP-4 producing Pseudomonas aeruginosa isolate 209321 after 18 hrs in presence of BPL by CLSI broth microdilution method; conditions: isolate 209321, 18 h; in short: as §1
Pseudomonas aeruginosa [34] = assay: Selectivity index, ratio of MIC for against IMP-4 producing Pseudomonas aeruginosa isolate 209321 to MIC for against IMP-4 producing Pseudomonas aeruginosa isolate 209321 in presence of BPL
Pseudomonas aeruginosa [35] = assay: Antibacterial activity against IMP-4 producing Pseudomonas aeruginosa isolate 207272 after 18 hrs by CLSI broth microdilution method; conditions: isolate 207272, 18 h
Pseudomonas aeruginosa [36] = assay: Antibacterial activity against IMP-4 producing Pseudomonas aeruginosa isolate 207272 after 18 hrs in presence of BPL by CLSI broth microdilution method; conditions: isolate 207272, 18 h; in short: as §1

C=CC1[C@H](NC(=O)/C(=N\OC(c2cc(=O)c(O)cn2O)C(C)C)c2csc(N)n2)C(=O)N1S(=O)(=O)O (stereo partly specified)
1: Selectivity Index (Escherichia coli [15]) | Selectivity Index (Pseudomonas aeruginosa [34])
32: Selectivity Index (Escherichia coli [2])
2 µg/mL: MIC (Escherichia coli [5])
> 64 µg/mL: MIC (Escherichia coli [1]) | MIC (Escherichia coli [3]) | MIC (Escherichia coli [6]) | MIC (Escherichia coli [8]) | MIC (Escherichia coli [10]) | MIC (Escherichia coli [11]) | MIC (Klebsiella pneumoniae [16]) | MIC (Klebsiella pneumoniae [17]) | MIC (Klebsiella pneumoniae [18]) | MIC (Klebsiella pneumoniae [19]) | MIC (Klebsiella pneumoniae [20]) | MIC (Klebsiella pneumoniae [21]) | MIC (Klebsiella pneumoniae [22]) | MIC (Klebsiella pneumoniae [23]) | MIC (Klebsiella pneumoniae [24]) | MIC (Klebsiella pneumoniae [25]) | MIC (Pseudomonas aeruginosa [26]) | MIC (Pseudomonas aeruginosa [27]) | MIC (Pseudomonas aeruginosa [28]) | MIC (Pseudomonas aeruginosa [29]) | MIC (Pseudomonas aeruginosa [30]) | MIC (Pseudomonas aeruginosa [31]) | MIC (Pseudomonas aeruginosa [35]) | MIC (Pseudomonas aeruginosa [36])
1 - 32: Selectivity Index (Escherichia coli [7]) | Selectivity Index (Escherichia coli [9]) | Selectivity Index (Escherichia coli [12])
64 µg/mL: MIC (Escherichia coli [4]) | MIC (Escherichia coli [13]) | MIC (Escherichia coli [14]) | MIC (Pseudomonas aeruginosa [32]) | MIC (Pseudomonas aeruginosa [33])

From ChEMBL document CHEMBL4152188, “Design, synthesis and biological evaluation of C(4) substituted monobactams as antibacterial agents against multidrug-resistant Gram-negative bacteria” (Eur J Med Chem, 2018)
